Test results published in ChEMBL document CHEMBL1124572, “Synthesis and biological activity of novel carbacyclins having bicyclic substituents on the omega-chain” (J Med Chem, 1989).
≈ marks a conversion by molar mass, not a printed value. Calls of active or inactive are those of the source. The calls are words filed in the database; no cut-off is given here.

Experiments:
[1] = organism: Rattus norvegicus; test: Antiaggregatory activity is expressed as dose that inhibit rat platelet aggregation induced by collagen by 50% of that of the control; type: functional
Outline: (§1)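 Male Wistar rats (250–350 g) under ether anesthesia were bled from the abdominal aorta into 0.1 volume 3.13% sodium citrate. Aggregation was induced by collagen (final 5 μg/mL) and read in an aggregometer at 37 °C with stirring. The IC50 is the concentration inhibiting aggregation by 50% versus control, derived by linear regression from three dose groups of five or six animals (mean ± SEM).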

[2] = test system: Rattus norvegicus; test: Dose that reduces mean blood pressure by 15 mmHg (peak effect) in rat administered intravenously; type: functional
Outline: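 Male Wistar rats (200–300 g) were anesthetized with urethane. Compound was given iv via the femoral vein, and blood pressure was recorded by transducer through a femoral artery catheter. MBP15 is the dose lowering mean blood pressure by 15 mmHg at peak effect, derived by linear regression from three dose groups of five or six animals (mean ± SEM).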

[3] = test system: Rattus norvegicus; test: Inhibition of ethanol induced gastric lesions in the rat following p.o. administration; No effect.; type: functional, organism-based; conditions: Stomach
Outline: (§2)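 Male Sprague-Dawley rats (200–300 g) were fasted 24 h and dosed orally at 2 mL/kg, 30 min before 1 mL of 100% ethanol per rat. Animals were killed 1 h later, and stomachs were formalin-fixed, opened along the greater curvature and examined for lesions. ED50 is the dose giving 50% lesion inhibition versus control, derived by linear regression from three dose groups of eight rats each.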

[4] = test system: Rattus norvegicus; test: Inhibition of ethanol induced gastric lesions in the rat following p.o. administration.; type: functional; conditions: Stomach, po; outline: as §2
[5] = test system: Rattus norvegicus; test: Organ-protective activity is expressed as dose that inhibits 50 percent of ethanol-induced gastric lesions of control orally in rat; No effect; type: functional, organism-based; conditions: Stomach; outline: as §2
[6] = organism: Rattus norvegicus; test: Relative potency for antiaggregation; type: functional
Outline: (§3)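 Antiaggregation relative potency was calculated against PGI2 from the IC50 for collagen-induced (5 μg/mL) aggregation of citrated rat blood, measured at 37 °C.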

[7] = organism: Rattus norvegicus; test: Relative potency for hypotension; type: functional
[8] = organism: Rattus norvegicus; test: Relative potency for organ protection in rats; type: functional
Outline: (§4)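 Relative potencies were calculated against PGE2 from the rat oral ED50 for ethanol-induced gastric lesions and the iv MBP15 hypotension dose. The ratio is organ-protective relative potency divided by hypotensive relative potency, with PGE2 set to 1.0.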

[9] = organism: Rattus norvegicus; test: Relative potency for hypotension in rats; type: functional
[10] = Ratio of relative potencies of organ protection/ hypotension to that of PGE-2 in rats; type: functional; outline: as §4
[11] = Ratio of relative potencies of antiaggregation/ hypotension to that of PGI-2 Na in rats
[12] = organism: Rattus norvegicus; test: Relative potency for organ protection; type: functional; outline: as §4
[13] = organism: Rattus norvegicus; test: Antiaggregatory activity is expressed as dose that inhibit rat platelet aggregation induced by collagen by 50% of that of the control; No effect; type: functional; outline: as §1
[14] = organism: Rattus norvegicus; test: Relative potency for antiaggregation in rats; type: functional; outline: as §3

SMILES | IC50 [1] | Dose lowering mean blood pressure by 15 mmHg [2] | ED50 [4] | further results
O=C(O)CCC/C=C1\CC2C[C@@H](O)[C@H](/C=C/[C@@H](O)c3ccc4c(c3)OCO4)C2C1 (some centres not stated) | > 1 µg/mL | >0.1 mg/kg |  | ED50 [3]: No effect
NC(=O)CCC/C=C1\CC2C[C@@H](O)[C@H](/C=C/[C@@H](O)C3Cc4ccccc4C3)C2C1 (some centres not stated) | 0.0537 µg/mL (≈ 0.136 µM) | 0.0977 mg/kg | 0.113 mg/kg | 
CC(C)c1cccc2c(CC[C@H](O)/C=C/[C@@H]3C4C/C(=C/CCCC(=O)O)CC4C[C@H]3O)ccc-2c1 (some centres not stated) | > 1 µg/mL | >0.1 mg/kg |  | ED50 [3]: No effect
CCCCC[C@H](O)/C=C/[C@@H]1[C@H]2C/C(=C/CCCC(=O)[O-])O[C@H]2C[C@H]1O.[Na+] [EPOPROSTENOL SODIUM] | 0.0034 µg/mL | 0.0003 mg/kg |  | ED50 [5]: inactive; Relative potency [6]: 1; Relative potency [7]: 1
CC1([C@H](O)/C=C/[C@@H]2C3CC(CCOCC(=O)O)=C[C@H]3C[C@H]2O)Cc2ccccc2C1 (some centres not stated) | 0.0692 µg/mL (≈ 0.168 µM) | 0.002 mg/kg | 0.006 mg/kg | 
O=C(O)CCC/C=C1\CC2C[C@@H](O)[C@H](/C=C/[C@@H](O)c3ccc4c(c3)OCCO4)C2C1 (some centres not stated) | > 1 µg/mL | >0.1 mg/kg | > 0.3 mg/kg | 
CC1([C@H](O)/C=C/[C@@H]2C3C/C(=C/COCC(=O)O)CC3C[C@H]2O)Cc2ccccc2C1 (some centres not stated) | 0.118 µg/mL (≈ 0.286 µM) | 0.0076 mg/kg | 0.0397 mg/kg | 
O=C(O)CCC/C=C1\CC2C[C@@H](O)[C@H](/C=C/[C@@H](O)C3Cc4ccc([N+](=O)[O-])cc4C3)C2C1 (some centres not stated) | 0.15 µg/mL (≈ 0.34 µM) | 0.0085 mg/kg | 0.14 mg/kg | 
COc1ccc2c(c1)OCC([C@H](O)/C=C/[C@@H]1C3C/C(=C/CCCC(=O)O)CC3C[C@H]1O)O2 (some centres not stated) | 0.355 µg/mL (≈ 0.799 µM) | 0.0035 mg/kg | 0.0021 mg/kg | Relative potency [8]: 16.2; Relative potency [9]: 0.3; Ratio [10]: 47.6
O=C(O)CCC/C=C1\CC2C[C@@H](O)[C@H](/C=C/[C@@H](O)c3ccc4c(c3)CCC4)C2C1 (some centres not stated) | > 1 µg/mL | >0.1 mg/kg |  | ED50 [3]: No effect
Cc1ccc2c(c1)OCC([C@H](O)/C=C/[C@@H]1C3C/C(=C/CCCC(=O)O)CC3C[C@H]1O)O2 (some centres not stated) | 0.647 µg/mL (≈ 1.51 µM) | 0.013 mg/kg | 0.11 mg/kg | 
O=C(O)CCC/C=C1\CC2C[C@@H](O)[C@H](C#C[C@@H](O)C3Cc4ccccc4C3)C2C1 (some centres not stated) | 0.0082 µg/mL (≈ 0.0208 µM) | 0.0013 mg/kg | 0.0017 mg/kg | Relative potency [8]: 20.1; Relative potency [6]: 0.42; Relative potency [9]: 0.9; Ratio [10]: 21.8; Ratio [11]: 1.8
O=C(O)COC/C=C1\CC2C[C@@H](O)[C@H](/C=C/[C@@H](O)C3COc4ccccc4O3)C2C1 (some centres not stated) | 0.582 µg/mL (≈ 1.4 µM) | 0.0025 mg/kg | 0.113 mg/kg | 
CCCCC[C@H](O)/C=C/[C@H]1[C@H](O)CC(=O)[C@@H]1C/C=C\CCCC(=O)O [DINOPROSTONE] |  | 0.0012 mg/kg | 0.0341 mg/kg | Relative potency [12]: 1; Relative potency [7]: 1; IC50 [13]: Not Active
CC1([C@H](O)/C=C/[C@@H]2C3C/C(=C/CCCC(=O)O)CC3C[C@H]2O)Cc2ccccc2C1 (some centres not stated) | 0.0302 µg/mL (≈ 0.0736 µM) | 0.0053 mg/kg | 0.0452 mg/kg | 
COc1ccc2c(c1)CC([C@H](O)/C=C/[C@@H]1C3C/C(=C/CCCC(=O)O)CC3C[C@H]1O)C2 (some centres not stated) | 0.0705 µg/mL (≈ 0.165 µM) | 0.006 mg/kg | 0.0143 mg/kg | 
O=C(O)COCCC1=C[C@H]2C[C@@H](O)[C@H](/C=C/[C@@H](O)C3COc4ccccc4O3)C2C1 (some centres not stated) | 0.0531 µg/mL (≈ 0.128 µM) | 0.0017 mg/kg | 0.0085 mg/kg | 
COc1ccc2c(c1)OCC([C@H](O)/C=C/[C@@H]1C3C/C(=C/COCC(=O)O)CC3C[C@H]1O)O2 (some centres not stated) | > 1 µg/mL | 0.0062 mg/kg |  | ED50 [3]: No effect
O=C(O)COC/C=C1\CC2C[C@@H](O)[C@H](/C=C/[C@@H](O)C3Cc4ccccc4C3)C2C1 (some centres not stated) | 0.0153 µg/mL (≈ 0.0384 µM) | 0.0038 mg/kg | 0.0675 mg/kg | Relative potency [9]: 0.08; Relative potency [14]: 0.23
CC1([C@H](O)/C=C/[C@@H]2C3C/C(=C/CCCC(=O)O)CC3C[C@H]2O)COc2ccccc2O1 (some centres not stated) | 0.221 µg/mL (≈ 0.516 µM) | 0.0036 mg/kg | 0.0142 mg/kg | 
O=C(O)CCC/C=C1\CC2C[C@@H](O)[C@H](CC[C@@H](O)C3Cc4ccccc4C3)C2C1 (some centres not stated) | 0.0764 µg/mL (≈ 0.192 µM) | 0.035 mg/kg |  | ED50 [3]: No effect
OCCCC/C=C1\CC2C[C@@H](O)[C@H](/C=C/[C@@H](O)C3Cc4ccccc4C3)C2C1 (some centres not stated) | > 1 µg/mL | >0.1 mg/kg | 0.0536 mg/kg | 
O=C(O)CCC/C=C1\CC2C[C@@H](O)[C@H](/C=C/[C@@H](O)C3CCc4ccccc43)C2C1 (some centres not stated) | > 1 µg/mL | >0.1 mg/kg |  | ED50 [3]: No effect
O=C(O)CCC/C=C1\CC2C[C@@H](O)[C@H](/C=C/[C@@H](O)C3COC4CCCCC4O3)C2C1 (some centres not stated) | > 1 µg/mL | 0.0135 mg/kg | 0.256 mg/kg | 
O=C(O)CCC/C=C1\CC2C[C@@H](O)[C@H](/C=C/[C@@H](O)CC3COc4ccccc4O3)C2C1 (some centres not stated) | 0.324 µg/mL (≈ 0.755 µM) | 0.044 mg/kg | > 0.3 mg/kg | 
O=C(O)CCC/C=C1\CC2C[C@@H](O)[C@H](/C=C/[C@@H](O)C3COc4ccccc4O3)C2C1 (some centres not stated) | 0.324 µg/mL (≈ 0.781 µM) | 0.002 mg/kg | 0.0045 mg/kg | Relative potency [8]: 7.6; Relative potency [9]: 0.6; Ratio [10]: 12.7
O=C(O)COCCC1=C[C@H]2C[C@@H](O)[C@H](/C=C/[C@@H](O)C3Cc4ccccc4C3)C2C1 (some centres not stated) | 0.0567 µg/mL (≈ 0.142 µM) | 0.0022 mg/kg | 0.0274 mg/kg | 
O=C(O)CCC/C=C1\CC2C[C@@H](O)[C@H](/C=C/[C@@H](O)C3Cc4ccc(Cl)cc4C3)C2C1 (some centres not stated) | 0.407 µg/mL (≈ 0.945 µM) | >0.1 mg/kg | > 0.3 mg/kg | 
O=C(O)CCC/C=C1\CC2C[C@@H](O)[C@H](/C=C/[C@@H](O)C3Cc4ccccc4C3)C2C1 (some centres not stated) | 0.0204 µg/mL (≈ 0.0514 µM) | 0.0043 mg/kg | 0.0562 mg/kg | Relative potency [9]: 0.07; Relative potency [14]: 0.17; Ratio [11]: 2.4
